Results on eleven molecules are retold here after ChEMBL document CHEMBL1130334, “Effect of plasma protein binding on in vivo activity and brain penetration of glycine/NMDA receptor antagonists” (J Med Chem, 1997).

One data set deals with Albumin (Homo sapiens, UniProt P02768). Put plainly: Human serum albumin index was measured by retention time on an HPLC column containing human albumin. An outline of the steps: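 HPLC on a column containing human serum albumin. Retention volume of each compound is divided by that of a reference standard and normalized so the standard equals 100.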
Sequence of Albumin (P02768 whole entry): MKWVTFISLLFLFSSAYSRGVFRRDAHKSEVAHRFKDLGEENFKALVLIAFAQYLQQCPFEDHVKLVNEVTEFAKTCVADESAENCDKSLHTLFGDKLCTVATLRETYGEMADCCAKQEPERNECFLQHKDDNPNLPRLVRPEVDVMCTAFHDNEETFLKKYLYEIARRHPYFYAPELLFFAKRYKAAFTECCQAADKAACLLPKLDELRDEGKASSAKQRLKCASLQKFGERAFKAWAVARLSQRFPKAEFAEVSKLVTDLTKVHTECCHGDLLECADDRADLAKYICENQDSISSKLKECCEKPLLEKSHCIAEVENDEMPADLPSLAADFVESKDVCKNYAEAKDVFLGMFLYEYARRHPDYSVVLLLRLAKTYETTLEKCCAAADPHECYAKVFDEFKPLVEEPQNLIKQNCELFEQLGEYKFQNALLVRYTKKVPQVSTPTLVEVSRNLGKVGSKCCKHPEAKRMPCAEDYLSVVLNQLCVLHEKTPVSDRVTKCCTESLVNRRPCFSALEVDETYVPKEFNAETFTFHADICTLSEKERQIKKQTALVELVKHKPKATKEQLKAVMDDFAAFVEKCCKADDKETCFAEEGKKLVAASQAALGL
The nature of data set [1]: Protein binding index(PBI) is the ratio of binding affinities for the displacement of [3H]-glycine from rat cortical membranes in the presence and absence of 0.2% human serum albumin. It counts as functional, cell membranes. The settings on record: Membrane. The method in brief: (§1)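 [³H]glycine displacement from rat cortical membranes, with and without 0.2% (w/v) human serum albumin. Separation by centrifugation. Index = IC50 with albumin / IC50 without albumin.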
Background: In a radioligand displacement assay an active substance lowers the binding of a labelled ligand.

The test system of data set [2] is Mus musculus. Kind of data set: Anticonvulsant activity measured by its ability to protect against audiogenic seizure in DBA/2 mice when dosed intraperitoneally 30 min prior to seizure induction. Conditions: ip. It counts as functional. An outline of the steps: (§2)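 DBA/2 mice, compound dosed intraperitoneally 30 min before induction of audiogenic seizures. Reported as ED50 (mg/kg and μmol/kg) or as number protected/number tested at a single dose. For some compounds the test was run 10 min after dosing.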

The target in data set [3] is Glutamate NMDA receptor (Rattus norvegicus) (UniProt P35439+Q00959+Q00960+Q00961+Q62645+Q8VHN2+Q9R1M7). Kind of data set: Protein binding index(PBI) reflects the relative displacement of [3H]glycine from rat cortical membranes in the presence and absence of 0.2% human serum albumin. It counts as cell membranes. The settings on record: Membrane. The method in brief: as §1

The species entered for a further data set is Rattus norvegicus. Put plainly: Clearance into cortex from rat plasma or PBS. Conditions: in vivo. It counts as ADME, organism-based. The method in brief: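 Rat in situ brain perfusion (Takasato method, Gratton modifications). Compound is dissolved in phosphate-buffered saline and perfused 10 s, or dissolved in rat plasma and perfused 60 s. Drug in cortex is measured and clearance from the perfusate into cortex is calculated (mL s⁻¹ g⁻¹ × 10⁴). Mean with SEM, n = 4.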

The nature of data set [4]: Partition coefficient (logP). It counts as physicochemical. The settings on record: octanol/water. The method in brief:
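Octanol/pH 7.4 buffer partition; values were either measured or calculated from tables of π values.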

For data set [5], the system named is Mus musculus. Put plainly: Anti convulsant activity of compound was measured by its ability to protect against audiogenic seizure in DBA/2 mice when dosed intraperitoneally 30 min prior to seizure induction. Conditions: ip. It counts as functional. The method in brief:
as §2

Data set [6] is described as follows: protein binding index(PBI) is the ratio of binding affinities for the displacement of [3H]- glycine from rat cortical membranes in the presence and absence of 0.2% human serum albumin. It counts as cell membranes. The settings on record: Membrane. The method in brief: as §1
The target in the next data set is Glutamate NMDA receptor. Put plainly: Affinity for the glycine binding site on rat N-methyl-D-aspartate glutamate receptor 1, determined by displacement of the glycine site antagonist [3H]L-689,560 from rat cortical membranes. It counts as cell membranes, Membrane.
The subject of data set [7] is Mus musculus. Kind of data set: Ability of intravenously administered compound to prevent seizures, induced by NMDLA (500 mg/kg sc) in mice. It counts as functional. The method in brief: (§3)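 Swiss Webster mice; seizures induced by N-methyl-D,L-aspartate 500 mg/kg sc. Test compound given iv 15 min before NMDLA. Where warfarin is used, it is given iv 15 min before the test compound.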

The subject of data set [8] is Mus musculus. Kind of data set: Ability of intravenously administered compound to prevent seizures, induced by NMDLA (500 mg/kg sc) in mice, in the presence of 100 mg/kg of warfarin. It counts as functional. Conditions: route intravenous. An outline of the steps: as §3
The subject of data set [9] is Mus musculus. Put plainly: Ability of intravenously administered compound to prevent seizures, induced by NMDLA (500 mg/kg sc) in mice, in the presence of 60 mg/kg of warfarin. It counts as functional. The settings on record: route intravenous. The method in brief:
as §3

With `C=C(C)COc1cccc(C2=C(O)/C(=C/CC)NC2=O)c1`, the HSAI on Albumin stood at 13. Further, the PBI in [1] was 12.1.

The ED50 is the midpoint of the dose-response relation. Consider `Oc1nc2cc(Cl)ccc2c(O)c1-c1cccc(Cc2ccccc2)c1`, for which it took a dose of 1.3 mg/kg to reach the 50% effect level in the data set on Mus musculus [2] (ED50). Besides, the PBI in data set [3] was determined as 758.

Turning to `COC(=O)c1c(O)c2ccc(Cl)cc2[nH]c1=O`, the Cortex_Clearance in the data set filed under Rattus norvegicus is on record as 2.8 ml s-1 (10e4*g)-1. This molecule showed an HSAI at Albumin of 3. Also, the PBI in [3] came out at 5.4.

For the molecule `Oc1nc2cc(Cl)ccc2c(O)c1-c1cccc(Oc2ccsc2)c1`, in the data set on Mus musculus [2], the ED50 was 0.75 mg/kg. The molecule also showed a PBI in data set [3] of 127.

By logP is commonly meant the decadic logarithm of the partition coefficient of the neutral form, usually between octanol and water. In data set [4], `O=c1[nH]c2cc(Cl)ccc2c(O)c1-c1ccccc1` registered a logP of 1.6. This molecule also returned an ED50 in the data set on Mus musculus [5] of 4.5 mg/kg. The same molecule displayed an HSAI at Albumin of 10. For the same molecule, the PBI in data set [6] was 37.

A word on the IC50: it is the midpoint of a concentration-inhibition curve. The low end stands for greater potency in that assay, the high end for weaker potency in that assay. `COCOc1ccc(Cc2cccc(-c3c(O)c4ccc(Cl)cc4[nH]c3=O)c2)cc1`: the logP in [4] was 3.34. In the data set with Mus musculus [5], it took a dose of 0.5 mg/kg to reach the 50% effect level (ED50). For the same molecule, the IC50 on Glutamate NMDA receptor was found to be 2.2 nM. The same molecule displayed an HSAI at Albumin of 78.

On to `O=c1[nH]c2cc(Cl)ccc2c(O)c1-c1cccc(Oc2ccccc2)c1`, for which the Cortex_Clearance in the data set filed under Rattus norvegicus is 0 ml s-1 (10e4*g)-1. For the same molecule, the logP in [4] was 2.9. Moreover, the ED50 is 3.6 mg/kg in the data set on Mus musculus [7], 0.64 mg/kg in the data set on Mus musculus [8], 1.9 mg/kg with Mus musculus [9] and 0.88 mg/kg with Mus musculus [2]. At Albumin, this molecule came in with an HSAI of 100. Moreover, the PBI in data set [3] amounted to 94.

`NCc1ccc(CC(=O)N[C@H]2C[C@H](C(=O)O)Nc3cc(Cl)cc(Cl)c32)cc1` showed an ED50 with Mus musculus [2] of 30 mg/kg. In addition, at Glutamate NMDA receptor, the IC50 stood at 38.5 nM. Further, the HSAI at Albumin was determined as 2. The same molecule had a PBI in [3] of 1.1.

`COc1ccc(Cc2cccc(-c3c(O)c4ccc(Cl)cc4[nH]c3=O)c2)cc1` displayed a logP in data set [4] of 2.81. In the data set with Mus musculus [2], this molecule gave an ED50 of 0.7 mg/kg. On Glutamate NMDA receptor, this molecule yielded an IC50 of 4.5 nM. The same molecule showed an HSAI on Albumin of 97. Also, the PBI in data set [3] was found to be 193.

On to `Cc1ccc(-c2c(O)c3ccc(Cl)cc3[nH]c2=O)o1`, for which, in the data set listed under Rattus norvegicus, the Cortex_Clearance is 4.4 ml s-1 (10e4*g)-1. For the same molecule, at Glutamate NMDA receptor, the 50% inhibitory concentration (IC50) amounted to 481 nM. Moreover, the HSAI on Albumin turned out to be 8.

Regarding `Oc1nc2ccccc2c(O)c1-c1ccccc1`, in the data set on Mus musculus [2], the ED50 is 10.9 mg/kg. This molecule also yielded a PBI in data set [3] of 3.1.
